Compound activity (PubChem)
The list is not random: actives were taken first. Their share in the collection is about 3.8%.
HSF1 inhib – HSF1 inhibition; NIH3T3-HGL HSE-luciferase, MG132-induced, luminescence 8 h; active compounds read low; activity change, negative = inhibition, % at 7.5 µM (by protocol); 300,000 tested, 0.77% active; AID 2098;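 active = more than half of replicate wells show activity change below -50%, luminescence cut by over half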;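 also: luciferase reports HSF-1 transcriptional activity via heat shock element; 0% = median of DMSO wells and -100% = zero luminescence signal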
HSF-1 act – increases HSF-1 driven luciferase reporter signal; NIH3T3-HGL HSF-1 luciferase reporter, MG132, 8 h; 100% = twice DMSO control signal; activation, % at 9 µM; 300,000 tested, 1.7% active;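 active = mean replicate activation of at least 50% with a set share of replicates each reaching 50%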;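 also: 0% = median of the neutral control wells and 100% = twice that signal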
NS3 helicase inh – inhibitors of Hepatitis C virus NS3 helicase; NS3 helicase DNA unwinding, Cy5 molecular beacon fluorescence; inhibition, % at 10.9 µM; 290,000 tested, 0.56% active; AID 1800;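 active = inhibition above the mean of all tested compounds plus 3 SD, set per campaign, cut at about 35% in these data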;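 also: 0% = DMSO wells and 100% = thioflavine S control wells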
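System: HCV NS3 helicase fragment; control set: DMSO and thioflavine S; technique: Cy5 fluorescence at 0 and 60 min, beacon hairpin quenching; reagent: beacon DNA duplex substrate plus ATP; replicates: singlicate; schedule: 1 h reaction at 25 °C, ATP-initiated; medium: MOPS buffer pH 6.5 with MgCl2, DTT, Tween20, BSA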
HSP90 refold inh – inhibitors of HSP90 luciferase refolding in rabbit reticulocyte lysate; luciferase refolding luminescence, 3 h; inhibition, % at 5.6 µM; 290,000 tested, 0.91% active;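 active = inhibition above the screen-wide mean plus 3 SD, computed separately per campaign, cut at about 16% in these data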;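 also: 0% = DMSO wells and 100% = 60 µM geldanamycin wells; inhibitors lower the luminescence because luciferase stays unfolded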
Lipid droplet – modulators of hepatic lipid droplet formation; AML12 mouse hepatocytes, oleate lipid droplets, BODIPY imaging; inhibition, % at 6.5 µM; 240,000 tested, 0.4% active;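 active = lipid droplet intensity inhibited by at least 50%, with more than 500 cells counted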
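Assay system: AML12 mouse liver cells | Compound: 6.5 µM single-point dosing | Schedule: Overnight exposure | Technique: Fluorescence imaging, 20x objective, two fields per well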
* hit, by the source's call; / = no result given.

SMILES	HSF1 inhib	HSF-1 act	NS3 helicase inh	HSP90 refold inh	Lipid droplet
Cc1ccc(S(=O)(=O)c2c(N)n(Cc3ccco3)c3nc4ccccc4nc23)cc1C	49.6	72.5*	12.8	4.6	-11.2
CCN(CC)S(=O)(=O)c1ccc(NC(=O)c2nc3nc(C)cc(C)n3n2)cc1	-6.2	-6.3	6.0	-0.2	29.8
O=C(Cc1ccccc1F)OCN1C(=O)c2ccccc2C1=O	13.9	17.8	22.1	2.0	12.9
Cc1nc(CS(=O)(=O)c2ccccn2)sc1C(=O)NNC(=O)c1ccccc1	-9.7	-10.2	-13.6	-2.9	4.1
CCOC(=O)c1snc(-c2ccc(F)cc2)c1N	18.1	58.7*	2.9	-0.8	/
COc1ccccc1-c1c(C(F)(F)F)oc2cc(OCC(=O)Nc3cc(C)ccc3C)ccc2c1=O	7.0	0.6	-6.9	2.9	-11.8
CCOC(=O)c1cnc(SC2CCc3ccccc3C2=O)nc1N (stereo not drawn)	-15.6	-18.7	3.9	16.4*	/
CN(C)c1ccc(/C=C/C=N/Nc2nc(N3CCOCC3)nc(N3CCOCC3)n2)cc1	57.5	78.9*	-0.4	-2.4	12.0
O=C(CSc1cccc[n+]1[O-])c1cc2ccccc2o1	149.5	192.1*	0.6	-0.5	/
O=C(CN1C(=O)C(=O)N(C2CCCC2)C1=O)Nc1ccc(N2CCOCC2)cc1	-4.3	30.2	6.9	-0.6	-3.3
CC(O/N=C\c1ccccc1O)C(=O)Nc1ccccc1C(=O)N1CCOCC1 (stereo not drawn)	-57.6*	-68.6	-8.6	1.7	1.7
CCN(c1ccccc1)S(=O)(=O)c1ccc(Cl)c(NC(=O)CSc2nnc(C)s2)c1	-66.4*	-72.5	13.8	3.5	-22.0
NS(=O)(=O)c1ccc(CCNC(=O)c2cnc(Cl)c(Cl)c2)cc1	-5.5	-5.6	-0.9	-2.2	10.6
O=C1c2ccccc2C(=O)N1OCCCN1C(=O)c2ccccc2S1(=O)=O	-0.2	-0.2	/	/	/
COC(=O)CNc1c(-c2ccccn2)nc2ccc(Br)cn12	27.6	63.9*	4.9	-4.1	-17.9
COC(=O)c1ccc(CSc2nc3ccccc3o2)cc1	13.7	43.9	-0.3	-0.3	17.5
COc1ccc(NC(=O)c2ccc3c(=O)n(-c4ccc(OC)cc4OC)c(=S)[nH]c3c2)cc1	-6.5	-4.2	2.8	-1.5	12.6
CCOC(=O)CN1CC23C=CC(O2)C(C(=O)NC2CCCCC2)C3C1=O (stereo not drawn)	-89.3*	-91.7	3.3	3.4	/
CC(C)COc1ccc(-c2cc(C(=O)NN)[nH]n2)cc1	11.7	52.1*	11.1	15.1	11.2
CCOC(=O)N/C(N)=N/c1nc2ccccc2s1	23.4	52.8*	-6.7	6.3	-11.7
COc1cc(/C=N/NC(=O)c2ccc3ccccc3c2)ccc1Oc1ccc([N+](=O)[O-])cn1	-4.0	-9.5	4.0	-3.0	55.5*
CN(Cc1cn(Cc2ccccc2)nc1-c1ccc2c(c1)OCO2)Cc1nccn1C	4.1	15.3	-7.8	3.8	-16.0
CCOc1cc(C2C3=C(CCCC3=O)N(CC(=O)O)C3=C2C(=O)CCC3)ccc1OC	-1.9	5.9	1.1	1.1	1.1
COC(=O)Nc1ccc(SCC(=O)c2ccc(Cl)cc2)cc1	71.7	107.5*	-4.8	1.0	-7.7
CC(=O)c1c(C)nn(CC(O)COc2ccc3ccccc3c2)c1C (stereo not drawn)	7.3	14.7	-7.6	4.2	-8.4
SMILES	HSF1 inhib	HSF-1 act	NS3 helicase inh	HSP90 refold inh	Lipid droplet
C=CCSc1nc(-c2ccc(OC)cc2)c(C#N)c(=O)n1CC=C	19.7	64.9*	-14.3	-1.4	37.8
N=C1/C(=C/c2cccs2)C(=O)N=C2SN=C(SCc3ccccc3)N12	9.8	-3.8	17.7	-3.2	/
CC(=O)NCCc1nc2ccccc2n1CCCCOc1ccccc1	18.3	53.7*	-0.4	9.8	3.7
COc1cc(CCCN2CCNC[C@@H]2Cc2ccc(O)cc2)cc(OC)c1OC	-55.2*	-66.2	/	/	/
Cc1cnc(NC(=O)C2CC(=O)N(c3cccc(Cl)c3)C2)s1 (stereo not drawn)	46.0	76.9*	2.3	-0.3	-17.3
CN(N=Nc1cccc([N+](=O)[O-])c1)c1ccccc1	10.7	18.6	3.9	-0.9	29.9
COCCCNC(=O)/C(C#N)=C/c1c(N2CCN(c3ccccc3)CC2)nc2ccccn2c1=O	-0.8	33.7	-11.8	5.1	9.5
O=[N+]([O-])c1ccc(-n2nnnc2-c2ccccc2)c([N+](=O)[O-])c1	243.8	231.0*	7.1	-0.6	5.2
CCn1c(O)c(N=NC(=O)CNc2cccc(C)c2)c2ccccc21	7.6	-8.6	-5.4	0.7	-4.3
Cc1ccc(C(=O)NC(C#N)=C(Cl)Cl)cc1	93.3	151.3*	-8.8	1.2	-22.5
O=C(Oc1cc(=O)oc2c1c(=O)n1c3c(cccc23)CC1)c1ccc(F)cc1	-67.3*	-75.0	-3.6	-1.9	-21.5
O=C(c1ccccc1)c1coc2ccc(O)c(CN3CCOCC3)c12	10.0	-1.8	6.0	1.2	-18.9
CCOC(=O)c1csc(NC(=O)C2=COCCO2)n1	15.4	22.3	-3.9	2.2	-16.1
CCc1ccc(OCC(=O)Nc2ccc(-c3nc4ccccc4o3)c(O)c2)cc1	7.3	13.8	0.5	-0.2	/
Nn1c(SCc2ccc(F)cc2)nnc1-c1cccnc1	31.5	62.1*	-6.5	3.1	16.7
COC(=O)Nc1ccc(SCC(=O)c2ccccc2)cc1	4.4	22.6	-1.4	2.0	3.6
O=C(NC1CCSc2ccccc21)c1ccccc1Br (stereo not drawn)	-2.7	-3.7	0.0	-5.2	-17.2
O=C(NCCc1ccccc1)c1cccc(Br)c1	37.3	64.8*	-2.1	2.5	-7.3
COc1cc(/C=N/N2CCOCC2)ccc1OCc1ccc(Cl)cc1	33.8	80.1*	0.7	2.8	-9.3
CCOC(=O)c1nnn(CC(=O)NC(=O)Nc2ccccc2)c1C(=O)OCC	-0.1	-5.7	-4.6	0.5	25.2
CC(=O)NC(=S)Nc1cccc(S(=O)(=O)NC2=NCCC2)c1	-75.8*	-80.5	-4.9	-5.2	28.0
CCCCCCN1CC(=O)N2[C@@H](Cc3c([nH]c4ccccc34)C2(C)C)C1=O	-51.4*	-58.4	-9.6	0.4	-8.7
O=C(CCC(=O)N1CCN(c2ccc(Cl)c(Cl)c2)CC1)c1ccccc1	3.4	-7.1	-9.0	-2.0	-1.9
Cc1ccc(N2C(=O)C3C4C=CC(CNC(=S)Nc5ccc(Cl)cc5)(O4)C3C2=O)cc1 (stereo not drawn)	28.9	55.4*	1.5	-2.1	8.7
COC(=O)C1(C)NC(c2ccc(O)cc2)C2C(=O)N(c3ccccc3)C(=O)C21 (stereo not drawn)	8.5	29.6	-22.2	-1.9	5.7
COc1ccccc1C(=O)Nc1cccc(N(C)S(C)(=O)=O)c1	8.5	50.3*	-7.2	0.3	0.6
C=CCN1C(=O)CSc2ccc(C(=O)NCc3cccs3)cc21	2.1	12.5	0.4	3.0	-13.7
